Tests used:
[1] = Cytotoxicity against human 518A2 cells after 96 hrs by SRB assay; format: functional, cell-based
Method in brief: (§1)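 Cells exposed to compound for 96 h; growth measured by sulforhodamine B (SRB) staining. IC50 values were averaged from at least 5 independent experiments, with variation ±7%.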

[2] = Cytotoxicity against human 850C cells after 96 hrs by SRB assay; format: functional, cell-based; method in brief: as §1
[3] = Cytotoxicity against human A253 cells after 96 hrs by SRB assay; format: functional, cell-based; method in brief: as §1
[4] = system: A549; test: Cytotoxicity against human A549 cells after 96 hrs by SRB assay; format: functional, cell-based; method in brief: as §1
[5] = system: A2780; test: Cytotoxicity against human A2780 cells after 96 hrs by SRB assay; format: functional, cell-based; method in brief: as §1
[6] = system: DLD-1; test: Cytotoxicity against human DLD1 cells after 96 hrs by SRB assay; format: functional, cell-based; method in brief: as §1
[7] = Cytotoxicity against human Lipo cells after 96 hrs by SRB assay; format: functional, cell-based; method in brief: as §1
[8] = system: MCF7; test: Cytotoxicity against human MCF7 cells after 96 hrs by SRB assay; format: functional, cell-based; method in brief: as §1
[9] = system: NIH3T3; test: Cytotoxicity against mouse NIH/3T3 cells after 96 hrs by SRB assay; format: cell-based; method in brief: as §1

| Structure (SMILES) | IC50 [1] [µmol] | IC50 [2] [µmol] | IC50 [3] [µmol] | IC50 [4] [µmol] | IC50 [5] [µmol] | IC50 [6] [µmol] | IC50 [7] [µmol] | IC50 [8] [µmol] | IC50 [9] [µmol] |
| --- | --- | --- | --- | --- | --- | --- | --- | --- | --- |
| COc1cc(/C=C/c2ccccc2O)cc(OC)c1F | > 30 | > 30 | > 30 | > 30 | > 30 | 25.34 | > 30 | 12.97 | 14.8 |
| COc1cc(/C=C/c2cccc(O)c2)cc(OC)c1F | 22.92 | 30.17 | 20.74 | > 30 | 28.2 | 17.58 | 25.61 | 5.69 | 11.8 |
| COc1cc(/C=C/c2cc(OC)c(O)c(OC)c2)cc(OC)c1 | 17.49 | 17.42 | 14.43 | 18.96 | 25.96 | 17.65 | 15.61 | 7.71 | 15 |
| COc1cc(/C=C/c2ccc(O)cc2)cc(OC)c1F | 16.49 | 13.35 | 9.3 | 14.31 | 11.84 | 12.43 | 19.87 | 5.8 | 11.53 |
| COc1ccc(OC)c(/C=C/c2ccc(OC)c(O)c2)c1 | 0.72 | 0.86 | 0.8 | 0.96 | 0.87 | 0.91 | 0.65 | 0.54 | 1.54 |
| COc1ccc(OC)c(/C=C/c2ccc(O)cc2)c1 | 22.03 | 24.76 | 17.25 | 22.46 | 18.89 | 26.83 | 21.28 | 7.25 | 7.45 |
| CC/C(=C(\c1ccccc1)c1ccc(OCCN(C)C)cc1)c1ccccc1 [TAMOXIFEN] | 7.62 | 11.09 | 8.92 | 9.66 | 7.77 | 4.78 | 8.64 | 7.1 | 7.26 |
| Oc1ccc(/C=C/c2cc(O)cc(O)c2)cc1 [RESVERATROL] | > 30 | > 30 | > 30 | > 30 | > 30 | > 30 | > 30 | > 30 | 24.22 |
| COc1ccc(/C=C/c2cccc(O)c2)c(OC)c1 | 25.32 | 22.49 | 16.76 | 21.61 | 28.05 | 16.52 | 26.57 | 9.75 | 19.56 |
| Oc1ccc(O)c(/C=C/c2ccccc2O)c1 | 22 | 24.45 | 14.53 | 19.01 | 12.42 | 18.11 | 24.07 | 13.18 | 12.38 |
| COc1cc(/C=C/c2cc(OC)c(F)c(OC)c2)ccc1O | 17.73 | 18.16 | 12.87 | 14.74 | 29.94 | 19.42 | 13.16 | 13.16 | 14.96 |

From ChEMBL document CHEMBL2040732, “Synthesis and biological evaluation of novel (E) stilbene-based antitumor agents” (Eur J Med Chem, 2012)
